ChEMBL document CHEMBL4765247, “Novel mouse GABA uptake inhibitors with enhanced inhibitory activity toward mGAT3/4 and their effect on pain threshold in mice” (Eur J Med Chem, 2020)
Each block holds one compound with its values, some of them ahead of it. Activity calls are given as the source filed them.

Columns and labels:
[1] = Lipophilicity, logP of the compound by UPLC-MS method; type: physicochemical; settings: octanol/water; read-out: logP
Procedure, shortened: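 LogP measured by UPLC on a BEH C18 column (2.1 × 100 mm, 1.7 µm, with C18 pre-column) coupled to an ESI tandem quadrupole MS. The method was calibrated with reference compounds of established logP values.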

GABA transporter 4 [2] = biological target: T1, GABA transporter 4 (Mus musculus, UniProt P31650); experiment: Inhibition of mouse GAT4 expressed in HEK293 cell line assessed as inhibition of [3H]GABA uptake measured after 35 mins by liquid scintillation method; type: cell-based
T1 sequence (P31650 whole entry): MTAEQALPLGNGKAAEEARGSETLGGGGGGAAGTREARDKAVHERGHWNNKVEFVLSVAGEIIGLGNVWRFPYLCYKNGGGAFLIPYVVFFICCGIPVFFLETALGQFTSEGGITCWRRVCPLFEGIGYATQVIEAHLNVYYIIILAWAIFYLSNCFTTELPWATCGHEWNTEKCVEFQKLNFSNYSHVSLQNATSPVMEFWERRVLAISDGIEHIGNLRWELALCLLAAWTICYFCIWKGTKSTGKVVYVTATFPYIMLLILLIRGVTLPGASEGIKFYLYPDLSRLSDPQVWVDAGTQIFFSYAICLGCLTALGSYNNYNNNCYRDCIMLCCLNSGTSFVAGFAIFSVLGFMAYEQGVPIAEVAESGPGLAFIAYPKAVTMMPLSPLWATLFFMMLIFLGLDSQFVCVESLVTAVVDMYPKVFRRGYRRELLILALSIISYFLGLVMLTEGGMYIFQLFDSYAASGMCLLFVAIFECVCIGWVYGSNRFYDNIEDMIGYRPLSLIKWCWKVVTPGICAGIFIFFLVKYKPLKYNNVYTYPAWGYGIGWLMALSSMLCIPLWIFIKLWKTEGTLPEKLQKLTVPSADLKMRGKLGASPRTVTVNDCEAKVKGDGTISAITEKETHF
Procedure, shortened: (§1)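 Otherwise, the remaining uptake at 100 µM is reported as a percentage. Values without SEM come from a single triplicate experiment.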

[3] = biological target: Sodium- and chloride-dependent GABA transporter 1 (Mus musculus) (UniProt P31648); experiment: Displacement of [3H]NO711 from mouse GAT1 expressed in HEK293 cells at 100 uM measured after 40 mins of incubation by LC-ESI-MS-MS method; type: cell-based; settings: in the assay text read “NO711” for “[3H]NO711”
Procedure, shortened: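 Competitive MS Binding Assay for mGAT1 using NO-711 as a nonlabeled marker, quantified by LC–ESI–MS–MS. Compounds were screened at 100 µM. […] Otherwise, the percentage of remaining binding at 100 µM is given.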

[4] = system: BGT1 (Mus musculus, Slc6a12); experiment: Inhibition of mouse GAT2 expressed in HEK293 cell line assessed as residual [3H]GABA uptake at 100 uM measured after 35 mins by liquid scintillation method
[5] = biological target: Sodium- and chloride-dependent GABA transporter 1 (Mus musculus) (UniProt P31648); experiment: Inhibition of mouse GAT1 expressed in HEK293 cell line assessed as inhibition of [3H]GABA uptake at 100 uM measured after 35 mins by liquid scintillation method; values are per cent of control
[6] = biological target: T2, Sodium- and chloride-dependent GABA transporter 1 (Mus musculus, UniProt P31648); experiment: Displacement of unlabelled NO711 from mouse GAT1 expressed in HEK293 cells measured after 40 mins of incubation by LC-ESI-MS-MS method
[7] = biological target: T2, Sodium- and chloride-dependent GABA transporter 1; experiment: Inhibition of mouse GAT1 expressed in HEK293 cell line assessed as inhibition of [3H]GABA uptake measured after 35 mins by liquid scintillation method; type: cell-based; procedure, shortened: as §1
Mus musculus [8] = experiment: Antiallodynic activity in STZ-induced diabetic neuropathy pain Albino Swiss mouse model assessed as reduced tactile allodynia at 5 mg/kg, ip administered after 3 weeks of STZ stimulation and measured after 1 hr by von Frey test; type: functional, organism-based
Procedure, shortened: (§2)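 STZ given i.p. to induce type I diabetes in mice. About 3 weeks (21 days) later, test doses of 5, 10 and 30 mg/kg were given i.p. Von Frey tactile allodynia was read 1 h after dosing as the mean force needed to elicit paw withdrawal (n=10). Results are mean ± SEM, analysed by one-way ANOVA with Tukey's test against pre-drug force and normoglycemic controls.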

Mus musculus [9] = experiment: Antiallodynic activity in STZ-induced diabetic neuropathy pain Albino Swiss mouse model assessed as reduced tactile allodynia at 10 mg/kg, ip administered after 3 weeks of STZ stimulation and measured after 1 hr by von Frey test; type: functional, organism-based; procedure, shortened: as §2
Mus musculus [10] = experiment: Antiallodynic activity in STZ-induced diabetic neuropathy pain Albino Swiss mouse model assessed as reduced tactile allodynia at 30 mg/kg, ip administered after 3 weeks of STZ stimulation and measured after 1 hr by von Frey test; type: functional, organism-based; procedure, shortened: as §2
Mus musculus [11] = experiment: Antihyperalgesic activity in STZ-induced diabetic neuropathy pain Albino Swiss mouse model assessed as reduced heat nociceptive threshold at 10 mg/kg, ip administered after 3 weeks of STZ stimulation and measured after 1 hr by hot plate method; type: functional, organism-based
Procedure, shortened: (§3)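 Heat hyperalgesia in STZ-diabetic neuropathic mice (3 weeks after i.p. STZ) was measured on a hot plate 1 h after i.p. dosing. The readout was latency to pain reaction, comparing pre-drug and post-drug values (n=9-10). Results are mean ± SEM, analysed by one-way ANOVA with Tukey's post hoc test against normoglycemic controls.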

Mus musculus [12] = experiment: Antihyperalgesic activity in STZ-induced diabetic neuropathy pain Albino Swiss mouse model assessed as reduced heat nociceptive threshold at 30 mg/kg, ip administered after 3 weeks of STZ stimulation and measured after 1 hr by hot plate method; type: functional, organism-based; procedure, shortened: as §3
Mus musculus [13] = experiment: Antiallodynic activity in oxaliplatin-induced […] neuropathy pain Albino Swiss mouse model assessed as reduced acute-phase tactile allodynia at 30 mg/kg, ip administered after 3 hrs of oxaliplatin stimulation and measured after 1 hr by von Frey test; type: functional, organism-based
Procedure, shortened: (§4)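 Oxaliplatin-induced peripheral neuropathy in mice was tested in the acute and late phases. Compounds were given i.p. and tactile allodynia was read 1 h later by von Frey as the mean force to elicit paw withdrawal (n=7-10). Results are mean ± SEM, analysed by one-way ANOVA with Tukey's test against pre-drug force and non-neuropathic controls.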

Mus musculus [14] = experiment: Antiallodynic activity in oxaliplatin-induced […] neuropathy pain Albino Swiss mouse model assessed as reduced late-phase tactile allodynia at 30 mg/kg, ip administered after 7 days of oxaliplatin stimulation by van Frey test; type: functional, organism-based; procedure, shortened: as §4
Mus musculus [15] = experiment: Antihyperalgesic activity in oxaliplatin-induced […] acute neuropathy pain Albino Swiss mouse model assessed as reduction in cold allodynia at 30 mg/kg, ip administered after 3 hrs of oxaliplatin stimulation by cold plate method; type: functional, organism-based
Procedure, shortened: (§5)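 For cold allodynia, oxaliplatin-treated mice were placed on a cold plate in the acute and late phases of neuropathy after i.p. dosing. The readout was mean latency to pain reaction (n=7-10). Results are mean ± SEM, analysed by one-way ANOVA with Tukey's post hoc test against non-neuropathic controls.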

Mus musculus [16] = experiment: Antihyperalgesic activity in oxaliplatin-induced […] late neuropathy pain Albino Swiss mouse model assessed as reduction in cold allodynia at 30 mg/kg, ip administered after 7 days of oxaliplatin stimulation by cold plate method; type: functional, organism-based; procedure, shortened: as §5
Mus musculus [17] = experiment: Antihyperalgesic activity in oxaliplatin-induced […] acute neuropathy pain Albino Swiss mouse model assessed as reduction in cold allodynia at 10 mg/kg, ip administered after 3 hrs of oxaliplatin stimulation by cold plate method; type: functional, organism-based; procedure, shortened: as §5
Mus musculus [18] = experiment: Antihyperalgesic activity in oxaliplatin-induced […] late neuropathy pain Albino Swiss mouse model assessed as reduction in cold allodynia at 10 mg/kg, ip administered after 7 days of oxaliplatin stimulation by cold plate method; type: functional, organism-based; procedure, shortened: as §5
Mus musculus [19] = experiment: Antiallodynic activity in oxaliplatin-induced peripheral neuropathy pain Albino Swiss mouse model assessed as reduced late-phase tactile allodynia at 30 mg/kg, ip administered after […] of oxaliplatin stimulation and measured after 1 hr by van Frey test
Mus musculus [20] = experiment: Antiallodynic activity in oxaliplatin-induced peripheral neuropathy pain Albino Swiss mouse model assessed as reduced acute-phase tactile allodynia at 10 mg/kg, ip administered after 3 hrs of oxaliplatin stimulation and measured after 1 hr by von Frey test
[21] = biological target: T2, Sodium- and chloride-dependent GABA transporter 1; experiment: Inhibition of mouse GTA 1 receptor
GABA transporter 3 = biological target: T3, GABA transporter 3 (Mus musculus, UniProt P31649); experiment: Inhibition of mouse GTA 3 receptor
T3 sequence (P31649 whole entry): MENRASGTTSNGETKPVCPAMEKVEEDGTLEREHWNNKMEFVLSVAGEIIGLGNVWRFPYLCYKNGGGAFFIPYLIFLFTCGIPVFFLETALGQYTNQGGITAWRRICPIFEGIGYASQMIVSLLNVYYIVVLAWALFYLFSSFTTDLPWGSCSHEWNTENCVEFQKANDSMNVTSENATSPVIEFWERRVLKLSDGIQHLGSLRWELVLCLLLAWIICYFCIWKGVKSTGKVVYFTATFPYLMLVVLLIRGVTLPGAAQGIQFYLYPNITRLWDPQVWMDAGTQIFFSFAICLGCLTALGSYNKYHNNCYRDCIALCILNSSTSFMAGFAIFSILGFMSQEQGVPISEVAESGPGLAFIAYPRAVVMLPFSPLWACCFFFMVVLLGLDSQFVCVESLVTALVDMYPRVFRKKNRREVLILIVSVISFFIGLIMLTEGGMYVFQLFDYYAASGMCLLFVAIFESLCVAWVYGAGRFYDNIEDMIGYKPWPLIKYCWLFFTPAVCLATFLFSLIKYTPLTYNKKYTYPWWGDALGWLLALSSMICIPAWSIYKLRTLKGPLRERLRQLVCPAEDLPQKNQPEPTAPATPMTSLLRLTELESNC

GABA transporter 4 [22] = biological target: T1, GABA transporter 4; experiment: Inhibition of mouse GTA4 receptor
[23] = biological target: GABA transporter 3 (Mus musculus, Slc6a13); experiment: Inhibition of mouse GAT3 expressed in HEK293 cell line assessed as inhibition of [3H]GABA uptake measured after 35 mins by liquid scintillation method
[24] = biological target: Betaine/GABA transporter BGT1 (Mus musculus, Slc6a12); experiment: Inhibition of mouse GAT2 expressed in HEK293 cell line assessed as inhibition of [3H]GABA uptake measured after 35 mins by liquid scintillation method

- Ki [6]: 38 µM
Compound: Cc1ccsc1C(=CCCN(C)[C@@H](CCO)C(=O)NCc1ccccc1Cl)c1sccc1C

- IC50 [21]: 64.6 µM
- IC50 (GABA transporter 3): 14.1 µM
- IC50 (GABA transporter 4 [22]): 1660 nM
Compound: COc1ccc(C(OCCN2CCC[C@@H](C(=O)O)C2)(c2ccc(OC)cc2)c2ccc(OC)cc2C)cc1

- IC50 (GABA transporter 4 [2]): 77.6 µM
- residual activity [3]: 96%
- residual activity [4]: 65%
- residual activity [5]: 61%
Compound: Cc1ccsc1C(=CCCN(C)C(CO)C(=O)NCc1ccccc1Cl)c1sccc1C (configuration not stated)

- pIC50 [23]: 4.85
- pIC50 [24]: 4.12
Compound: COc1ccc(C(OCCN2CCC[C@H](C(=O)O)C2)(c2ccc(OC)cc2)c2ccc(OC)cc2C)cc1

Continued, compound first:

Compound: Cc1ccsc1C(=CCCN(C)C(CCO)C(=O)N1CCOCC1)c1sccc1C (configuration not stated)
- logP [1]: 4.75
- IC50 (GABA transporter 4 [2]): 33.1 µM
- residual activity [3]: 84%
- residual activity [4]: 76%
- residual activity [5]: 57%

Compound: Cc1ccsc1C(=CCCN(C)C(CO)C(=O)NCc1ccc(Cl)cc1)c1sccc1C (configuration not stated)
- IC50 [7]: 20.4 µM
- Activity (Mus musculus [8]): inactive
- Activity (Mus musculus [9]): inactive
- Activity (Mus musculus [10]): Active
- Activity (Mus musculus [11]): inactive
- Activity (Mus musculus [12]): inactive
- Activity (Mus musculus [13]): Active
- Activity (Mus musculus [14]): Active
- Activity (Mus musculus [15]): inactive
- Activity (Mus musculus [16]): inactive
- logP [1]: 6.47
- IC50 (GABA transporter 4 [2]): 9.55 µM
- residual activity [3]: 66%

Compound: Cc1ccsc1C(=CCCN(C)C(CCO)C(=O)NCc1ccccc1Cl)c1sccc1C (configuration not stated)
- IC50 [7]: 13.8 µM
- Activity (Mus musculus [8]): inactive
- Activity (Mus musculus [9]): Active
- Activity (Mus musculus [10]): Active
- Activity (Mus musculus [11]): inactive
- Activity (Mus musculus [12]): inactive
- Activity (Mus musculus [13]): Active
- Activity (Mus musculus [14]): Active
- Activity (Mus musculus [17]): inactive
- Activity (Mus musculus [15]): inactive
- Activity (Mus musculus [18]): inactive
- Activity (Mus musculus [16]): inactive
- logP [1]: 6.23
- IC50 (GABA transporter 4 [2]): 5.75 µM
- residual activity [3]: 77%
- Activity (Mus musculus [19]): Active
- Activity (Mus musculus [20]): Active

Compound: Cc1ccsc1C(=CCCN(C)C(CO)C(=O)NCc1ccc(F)cc1)c1sccc1C (configuration not stated)
- IC50 [7]: 15.1 µM
- logP [1]: 6.45
- IC50 (GABA transporter 4 [2]): 17 µM
- Ki [6]: 51.3 µM

Compound: Cc1ccc(CNC(=O)C(CO)N(C)CCC=C(c2sccc2C)c2sccc2C)cc1 (configuration not stated)
- IC50 [7]: 20 µM
- IC50 (GABA transporter 4 [2]): 9.55 µM
- Ki [6]: 38.9 µM
